Measurements taken from ChEMBL document CHEMBL4732155 (Eur J Med Chem, 2021).
pIC50: −log10 of the molar value. Activity calls are given as the source filed them. No cut-off for these calls is given here.

What was measured:
[1] = Inhibition of proteasomal turnover of p97-independent ODD-luciferase reporter substrate in human HeLa cells incubated for 120 mins by luciferase reporter gene assay; format: functional, cell-based; settings: 2 h
In short: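 HeLa cells co-expressing UbG76V-GFP and ODD-Luc were seeded at 5000/well in clear DMEM with 2.5% FBS. They were pretreated with 4 μM MG132 for 60 min at 37 °C, washed with PBS, then given cycloheximide plus compound for 120 min at 37 °C and washed. GFP was read by high-content confocal imaging, then luminescence after 10 min with D-luciferin at r.t. IC50 was fitted from quadruplicates.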

[2] = Selectivity ratio of IC50 for inhibition of proteasomal turnover of p97-independent ODD-luciferase reporter substrate in human HeLa cells to IC50 for inhibition of p97 in human HeLa cells assessed as reduction in proteasomal turnover of p97-dependent reporter substrate UbG76V-GFP
In short: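 HeLa cells stably carrying both UbG76V-GFP and ODD-Luc, in DMEM with 2.5% FBS, received 4 μM MG132 for 60 min at 37°C. After PBS washes they got cycloheximide plus compound for 120 min at 37°C. GFP was read by confocal imaging, then luminescence after D-luciferin (10 min, r.t.). IC50s for each reporter came from quadruplicates.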

[3] = target: T1, Transitional endoplasmic reticulum ATPase (Homo sapiens, UniProt P55072); test: Inhibition of His6-tagged p97 (unknown origin) expressed in Escherichia coli BL21 (DE3) assessed as reduction in ATPase activity measured after 60 mins in presence of DTT by biomol green reagent based assay
In short: (§1)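 His6-p97 expressed in E. coli BL21(DE3), purified by Ni-NTA and gel filtration (500–600 kDa fractions, ≥95% pure). Phosphate read by Biomol Green at 635 nm. Eight-dose titrations; IC50 from six replicates. Thiol tests added DTT or cysteine during preincubation.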

[4] = target: T1, Transitional endoplasmic reticulum ATPase; test: Binding affinity to His6-tagged p97 (unknown origin) expressed in Escherichia coli BL21 (DE3) assessed as Cys522-adduct formation by tandem mass spectrometry
[5] = Inhibition of His6-tagged p97 C522T mutant (unknown origin) expressed in Escherichia coli BL21 (DE3) assessed as reduction in ATPase activity measured after 60 mins by biomol green reagent based assay; set-up: species or system Homo sapiens; in short: as §1
HCT-116 = test: Antiproliferative activity against CB-5083-resistant human HCT-116 cells after 48 hrs by celltiter-glo luminescence assay; format: functional, cell-based
In short: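 CellTiter-Glo viability in HCT116 lines carrying resistance mutations in p97 (CB-5083-resistant: D649A/T688A; NMS-873-resistant: A530T). Cells seeded at 750 or 3000/well within the linear range of a per-line standard curve, in DMEM with 5% FBS. Treated 24 h after seeding with eight three-fold dilutions for 48 h. IC50 from percent growth versus DMSO control; mean ± SEM of four replicate experiments.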

[6] = Effect on PLEC expression in human HCT-116 cells at 15 uM measured after 6 hrs by LC-MS/MS analysis relative to control; format: functional
In short: (§2)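 HCT116 cells treated 6 h with DMSO, 15 μM or 30 μM compound, then pelleted. Peptides (1 μg) separated on a 25 cm C18 nano-column with a 136 min gradient and analysed by label-free LC-MS/MS on an Orbitrap Eclipse. Searched against the UniProt human database and quantified from normalized abundance. Two independent biological replicates per group; log2 fold change versus DMSO, p < 0.05.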

[7] = Effect on SQSTM1 expression in human HCT-116 cells at 15 uM measured after 6 hrs by LC-MS/MS analysis relative to control; format: functional; in short: as §2
[8] = Effect on BRCC3 expression in human HCT-116 cells at 15 uM measured after 6 hrs by LC-MS/MS analysis relative to control; format: functional; in short: as §2
[9] = Effect on STIM1 expression in human HCT-116 cells at 15 uM measured after 6 hrs by LC-MS/MS analysis relative to control; format: functional; in short: as §2
[10] = Effect on LAMP1 expression in human HCT-116 cells at 15 uM measured after 6 hrs by LC-MS/MS analysis relative to control; format: functional; in short: as §2
[11] = Effect on KEAP1 expression in human HCT-116 cells at 15 uM measured after 6 hrs by LC-MS/MS analysis relative to control; format: functional; in short: as §2
[12] = Effect on KNTC1 expression in human HCT-116 cells at 15 uM measured after 6 hrs by LC-MS/MS analysis relative to control; format: functional; in short: as §2
[13] = Effect on AUP1 expression in human HCT-116 cells at 15 uM measured after 6 hrs by LC-MS/MS analysis relative to control; format: functional; in short: as §2
[14] = Effect on GOLGA3 expression in human HCT-116 cells at 15 uM measured after 6 hrs by LC-MS/MS analysis relative to control; format: functional; in short: as §2
[15] = Effect on AP2M1 expression in human HCT-116 cells at 15 uM measured after 6 hrs by LC-MS/MS analysis relative to control; format: functional; in short: as §2
[16] = Effect on PLEC expression in human HCT-116 cells at 30 uM measured after 6 hrs by LC-MS/MS analysis relative to control; format: functional; in short: as §2
[17] = Effect on EPPK1 expression in human HCT-116 cells at 30 uM measured after 6 hrs by LC-MS/MS analysis relative to control; format: functional; in short: as §2
[18] = Effect on ZFAND1 expression in human HCT-116 cells at 30 uM measured after 6 hrs by LC-MS/MS analysis relative to control; format: functional; in short: as §2
[19] = Effect on PRKRIR expression in human HCT-116 cells at 30 uM measured after 6 hrs by LC-MS/MS analysis relative to control; format: functional; in short: as §2
[20] = Effect on BRCC3 expression in human HCT-116 cells at 30 uM measured after 6 hrs by LC-MS/MS analysis relative to control; format: functional; in short: as §2
[21] = Effect on CDK2AP1 expression in human HCT-116 cells at 30 uM measured after 6 hrs by LC-MS/MS analysis relative to control; format: functional; in short: as §2
[22] = Effect on KEAP1 expression in human HCT-116 cells at 30 uM measured after 6 hrs by LC-MS/MS analysis relative to control; format: functional; in short: as §2

T1 sequence (P55072 2-806 limits assumed): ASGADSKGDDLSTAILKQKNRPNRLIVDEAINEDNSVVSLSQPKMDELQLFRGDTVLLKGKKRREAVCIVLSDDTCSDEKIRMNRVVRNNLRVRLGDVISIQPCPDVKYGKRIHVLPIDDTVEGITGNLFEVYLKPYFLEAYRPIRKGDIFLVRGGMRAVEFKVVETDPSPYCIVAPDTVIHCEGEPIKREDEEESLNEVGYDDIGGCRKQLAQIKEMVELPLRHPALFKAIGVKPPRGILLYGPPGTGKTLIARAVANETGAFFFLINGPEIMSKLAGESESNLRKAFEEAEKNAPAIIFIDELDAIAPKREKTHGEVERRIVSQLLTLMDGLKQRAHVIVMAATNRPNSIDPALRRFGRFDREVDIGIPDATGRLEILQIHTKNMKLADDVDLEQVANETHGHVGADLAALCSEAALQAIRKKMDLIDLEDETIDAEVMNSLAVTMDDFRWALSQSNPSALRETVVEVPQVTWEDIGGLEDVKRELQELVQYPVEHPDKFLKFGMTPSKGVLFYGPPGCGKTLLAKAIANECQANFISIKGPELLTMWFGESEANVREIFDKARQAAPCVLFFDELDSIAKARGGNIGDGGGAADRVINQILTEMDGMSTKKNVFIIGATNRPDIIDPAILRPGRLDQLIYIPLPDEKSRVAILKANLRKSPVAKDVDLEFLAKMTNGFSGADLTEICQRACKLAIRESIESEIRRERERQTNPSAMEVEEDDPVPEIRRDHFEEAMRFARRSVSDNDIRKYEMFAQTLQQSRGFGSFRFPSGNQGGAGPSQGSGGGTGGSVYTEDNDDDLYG

Structure (SMILES): C=CC(=O)Nc1ncnc2c1c(-c1ccccc1)nn2C(C)(C)C
- pIC50 [1]: 4.46
- Selectivity ratio [2]: 20
- inhibition [3]: Active
- Activity [4]: Active
- pIC50 [5]: 4.09
- Activity (HCT-116): Active
- log2FC [6]: 0.33
- log2FC [7]: 0.42
- log2FC [8]: 0.94
- log2FC [9]: 1.49
- log2FC [10]: -0.59
- log2FC [11]: -0.46
- log2FC [12]: -0.43
- log2FC [13]: -0.39
- log2FC [14]: -0.36
- log2FC [15]: -0.33
- log2FC [16]: 0.58
- log2FC [17]: 0.64
- log2FC [18]: 0.42
- log2FC [19]: 0.68
- log2FC [20]: 0.83
- log2FC [21]: -0.47
- log2FC [22]: -1.03
